S1P4 agonist = S1P4 receptor agonists, primary screen, cell-based; S1P4-expressing cell line, agonist reporter assay; AID 1509, 2009; Sphingosine 1-phosphate receptor 4 (Homo sapiens), O95977; activation, % at 4.98 µM; hit rate 0.35% among 220,000; in the data active means activation above about 11%;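 further: 0% = DMSO vehicle and 100% = reference agonist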
Target sequence (O95977 whole entry, looked up): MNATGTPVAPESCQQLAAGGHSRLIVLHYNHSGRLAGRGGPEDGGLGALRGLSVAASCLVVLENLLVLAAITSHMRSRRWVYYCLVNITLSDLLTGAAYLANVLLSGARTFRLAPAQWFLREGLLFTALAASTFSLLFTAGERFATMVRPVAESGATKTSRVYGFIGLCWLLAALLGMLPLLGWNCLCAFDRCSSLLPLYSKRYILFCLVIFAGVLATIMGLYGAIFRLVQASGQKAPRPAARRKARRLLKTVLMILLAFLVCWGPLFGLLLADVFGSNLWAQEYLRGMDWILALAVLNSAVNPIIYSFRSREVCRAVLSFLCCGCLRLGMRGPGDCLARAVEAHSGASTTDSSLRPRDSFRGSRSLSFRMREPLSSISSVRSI
S1P3 antag = S1P3 receptor antagonists, primary screen, cell-based; Sphingosine 1-phosphate receptor 3 (Homo sapiens), Q99500; CHO S1P3 NFAT-BLA reporter, FRET fluorescence, antagonist mode; inhibition, % at 4.98 µM; hit rate 0.27% among 170,000; AID 485, 2006;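 active means inhibition above the plate cutoff, the mean inhibition of test wells on that plate plus 3 SD, cut at about 28% in these data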;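 further: cells challenged with S1P at its EC80 of 0.8 µM; blue over green emission ratio from cleaved BLA substrate after 4 h stimulation; 0% = S1P-stimulated wells and 100% = unstimulated DMSO-only wells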
S1P4 antagonist = S1P4 receptor antagonists, primary screen, cell-based; Sphingosine 1-phosphate receptor 4 (Homo sapiens), O95977; S1P4-expressing cells, antagonist mode, reporter read-out; inhibition, % at 4.98 µM; hit rate 0.26% among 220,000; AID 1510, 2009; in the data active means inhibition above about 29%;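 further: 0% = wells stimulated with agonist and 100% = vehicle wells without agonist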
Biofilm kill mix = clotrimazole potentiators killing C. albicans biofilm, primary screen, 4-compound mixtures | C. albicans biofilm persisters + clotrimazole, fluorescence viability; primary screen in compound mixtures of four per well | hit rate 0.02% among 120,000 | inhibition, % at 7.6 µM;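 active means inhibition above 30.3% in the primary screen of four-compound pools, then above 30% when the compound was retested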;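 further: compounds exposed to preformed 24 h biofilms for 48 h; 0% = untreated biofilm control and 100% = clotrimazole plus chlorhexidine kill blank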
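Test system: C. albicans CAF4-2 wild-type biofilms; buffer or medium: RPMI/MOPS medium, pH 7.0; schedule: 24 h biofilm formation, then 48 h compound exposure, 37 °C; detection: Alamar Blue fluorescence; measure: percent inhibition of biofilm viability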
HMGR II inh = inhibitors of E. faecalis class II HMGR, primary screen, biochemical, Enterococcus faecalis; inhibition, % at 10 µM; purified E. faecalis HMGR, NADPH absorbance 340 nm kinetic; hit rate 0.41% among 190,000;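 active means inhibition above a set limit, the median over all tested compounds plus 3 SD, cut at about 9.5% in these data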;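 further: enzyme runs in reverse so mevalonate oxidation gives rising NADPH absorbance; 0% = complete reaction with DMSO and 100% = background rate lacking mevalonate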
Rad51 HR inh = human RAD51 strand exchange inhibitors, primary screen, biochemical, fluorescence; hRad51 DNA strand exchange, fluorescence dequenching; inhibition, % at 10 µM; hit rate 0.085% among 200,000;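 active means inhibition above 40% at the single screening dose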;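 further: 0% = DMSO control wells and 100% = blanks with heterologous ssDNA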
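Test system – preformed human Rad51 ssDNA filaments · Reagent – Donor/quencher-labelled 47-bp dsDNA substrate · Incubation – 37 °C 15-min filament assembly, 30-min compound preincubation, 15-min exchange · Signal – FRET fluorescence dequenching, excitation 485 nm, emission 520 nm · Read-out – percent inhibition from fluorescence, normalised to plate control and blank means · Benchmarks – plate control and blank wells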
S1P4 antag cf = S1P4 receptor antagonists, human, confirmation, cell-based | shares compounds with S1P4 antagonist | S1P4-expressing cell line, antagonist mode, reporter read-out | inhibition, % at 4.98 µM | hit rate 71% among 520 | AID 1524, 2009; in the data active means inhibition above about 30%
S1P1 antagonist = S1P1 receptor antagonists, human, counter-screen for S1P4 antagonist project, cell-based | inhibition, % at 4.98 µM | hit rate 37% among 520 | cell-based S1P1 antagonist counterscreen, inhibition | shares compounds with S1P4 antagonist; in the data active means inhibition above about 40%;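 further: receptor stimulated with S1P near its EC80; 0% = agonist stimulated wells and 100% = vehicle only wells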
* marks the source's active call; other numbers are inactive results; nt = not tested or not shown. In the library only some 1.2% were active in any assay of this set; here they are far more common.

SMILES	S1P4 agonist	S1P3 antag	S1P4 antagonist	Biofilm kill mix	HMGR II inh	Rad51 HR inh	S1P4 antag cf	S1P1 antagonist
COc1ccc(-c2nnc3n2N=C(C)CS3)cc1	-1	nt	15	nt	-2	-4	nt	nt
Cc1c(C)n(C)c2ccc(C(=O)Nc3cccc4ccccc34)cc12	-3	nt	44*	nt	-3	-9	46*	12
CCCCC(CC)C(=O)NCc1ccccc1OC (stereo not drawn)	0	27	-1	nt	-1	-3	nt	nt
N#Cc1nccnc1S(=O)(=O)c1cccs1	0	4	41*	20	nt	-3	97*	56*
O=C(NCC(=O)N(Cc1cccs1)C(C(=O)NC1CCCCC1)c1ccco1)c1ccco1 (stereo not drawn)	-3	nt	-13	8	-4	13	nt	nt
COc1cccc(-c2nc(CS(=O)(=O)CC(=O)NCc3ccccc3)c(C)o2)c1	0	-32	18	nt	-9	nt	nt	nt
COc1cc(OC)c(OC)cc1CN1CCCC(C(=O)c2sccc2C)C1 (stereo not drawn)	-1	14	-10	2	nt	nt	nt	nt
CCCCS(=O)(=O)/C=C\C=C/S(=O)(=O)CCCC	-4	nt	99*	nt	4	nt	117*	62*
O=[N+]([O-])c1ccc(N/N=C/c2c[nH]c3ccccc23)cc1	-3	nt	37*	nt	0	-197	50*	78*
O=c1[nH]sc2ccccc12	3	5	32*	1	-3	19	91*	5
COc1ccc(CCNC(=O)c2cc(S(=O)(=O)N3CCC4(CC3)OCCO4)ccc2F)cc1OC	0	2	-1	19	1	-5	nt	nt
CCOC(=O)C(C)(C)N(Cc1ccc(C)cc1)S(=O)(=O)c1ccc(Cl)c([N+](=O)[O-])c1	-1	-15	43*	-6	-9	1	80*	1
CCC(=O)Nc1cccc(-c2nc3ccccc3c(=O)o2)c1	1	-22	-20	nt	-5	nt	nt	nt
CC(C)Oc1ccc(C(=O)NC(=S)Nc2ccc(Cl)c(C(=O)O)c2)cc1	0	-19	-9	11	nt	12	nt	nt
CN(CC(=O)Nc1ccc(C(N)=O)cc1)CC(=O)Nc1ccccc1Br	-1	-12	-8	17	nt	-1	nt	nt
COc1cc(NC(C(=O)Nc2cccc(C(C)=O)c2)c2ccccc2)cc(OC)c1OC (stereo not drawn)	0	-13	-16	15	-1	-3	nt	nt
Cc1cccc(C)c1NC(=O)COC(=O)c1cccnc1	3	-1	0	-1	-8	-7	nt	nt
C=CCN=c1scc(-c2ccccc2)n1/N=C/c1ccccn1	3	4	-11	10	-7	-5	nt	nt
CC(C)(C)c1cc(C(=O)NNc2cc(C(F)(F)F)ccc2Cl)n(Cc2ccccc2)n1	-1	21	17	6	nt	16	nt	nt
CCOc1cc(/C=C\[N+](=O)[O-])ccc1OCC(=O)Nc1ccccc1C	1	nt	58*	nt	1	-2	118*	84*
Nc1ccc(C(=O)n2c3ccccc3c3ccccc32)cc1	-3	nt	-15	8	-1	-8	nt	nt
CC(C)N1CCC2(CC1)N=C(c1ccc3c(c1)OCO3)CC(c1cc(Cl)ccc1O)N2 (stereo not drawn)	0	10	35*	nt	-3	-11	79*	23
Cc1cc(N2CCOCC2)ccc1/C=C\[N+](=O)[O-]	-2	-15	39*	0	2	-17	82*	-24
Cc1nnc(N/N=C/c2c(Cl)cccc2Cl)n1N	0	-19	30*	3	-2	0	7	-20
